Shown are actives, neighbours in structure and some others; about 1.9% of the full set was active somewhere.
697 NFkB inh: inhibitors of the PMA/ionomycin-induced NF-kB reporter in 697 B cells; 697 B-cell NF-kB luciferase reporter, 16 h; inhibition, % at 4 µM; 330,000 tested, 0.33% active; AID 435022; in the data active = inhibition above about 35%
TAG inh: triacylglycerol accumulation inhibition; H9c2 cells, Nile Red lipid (TAG) fluorescence; cells loaded with 200 µM oleic acid; inhibition, % at 12.5 µM; 230,000 tested, 0.66% active;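 active = pattern-corrected inhibition of lipid staining of at least 50% with the nuclear-stain viability signal not falling by more than 50%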
Jurkat NFkB inh: inhibitors of the PMA/ionomycin-induced NF-kB reporter in Jurkat cells; PMA/ionomycin-induced NF-kB luciferase reporter, luminescence; inhibition, % at 4 µM; 330,000 tested, 0.53% active; in the data active = inhibition above about 50%
Lipid droplet: modulators of hepatic lipid droplet formation. AID 1656. AML12 mouse hepatocytes, oleate lipid droplets, BODIPY imaging. 240,000 tested, 0.4% active. inhibition, % at 6.5 µM;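 active = lipid droplet intensity inhibited by at least 50%, with more than 500 cells counted; inconclusive = wells with under 300 cells, treated as cytotoxic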
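Material: mouse AML12 hepatocyte cell line, fixed after treatment; Timing: compound with oleate, overnight; Technique: high-content imaging of BODIPY-stained droplets and DAPI nuclei; Probe or stimulus: oleate, 100 µM final; Dosing: compound at 6.5 µM only.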
APP transl inh: APP translation inhibition; SH-SY5Y APP 5'UTR-luciferase reporter, luminescence; inhibition, % at 2 µM; 190,000 tested, 0.82% active; AID 1285;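 active = inhibition above a set limit, derived from the sample mean plus 3 SD, cut at about 45% in these data; inconclusive = one replicate passes the limit while the other fails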
aSyn UTR inh: MLPCN primary screen, SNCA 5' untranslated region; alpha-synuclein 5'UTR reporter, inhibitor activity; inhibition, % (tested at 7.5 µM); 300,000 tested, 0.82% active; in the data active = inhibition above about 60%; inconclusive = no clear call, values can overlap the other calls;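 also: H4 neuroglioblastoma cells stably carrying SNCA 5'UTR luciferase fusion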
Jurkat NFkB conf: inhibitors of the PMA/ionomycin-induced NF-kB reporter in Jurkat cells, retest | shares compounds with Jurkat NFkB inh | Jurkat NF-kB luciferase, 16 h | inhibition, % at 4 µM | 2,700 tested, 27% active;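 active = inhibition reaching about 45% at 4 µM in either replicate, limit read from the data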
697 NFkB conf: inhibitors of the PMA/ionomycin-induced NF-kB reporter in 697 B cells, retest | shares compounds with 697 NFkB inh | 697 B-cell NF-kB luciferase, 16 h | inhibition, % at 4 µM | 2,000 tested, 35% active | AID 449746; in the data active = inhibition mostly above about 28%, no sharp cut-off; inactive = mostly below about 22%
A number is an active result; n = inactive; u = inconclusive; x = no result given.

SMILES | 697 NFkB inh | TAG inh | Jurkat NFkB inh | Lipid droplet | APP transl inh | aSyn UTR inh | Jurkat NFkB conf | 697 NFkB conf
Fc1cccc(-c2cc3nc4c(c(NCc5ccco5)n3n2)CCCC4)c1 | n | x | n | x | n | n | n | n
NC(c1csc(Nc2cnccn2)n1)c1ccccc1Cl (stereo unspecified) | x | n | x | x | x | x | x | x
O=C(O)/C=C\C(=O)Nc1ccc(F)c(F)c1F | n | n | n | n | x | n | x | x
Cc1ccc(-c2nc3ccc([N+](=O)[O-])cc3[nH]2)cc1 | n | n | n | n | n | n | n | n
Cc1ccccc1-c1nc2cc(NC(=O)C3CC3)ccc2o1 | n | n | n | n | x | n | n | n
NC(=O)CSc1nnc(-c2ccc3c(c2)OCO3)o1 | n | x | n | n | n | n | x | x
COc1cccc(-c2cc(C(F)(F)F)n3nc(N)nc3n2)c1 | n | n | n | n | n | n | x | x
COc1cccc(NC(=O)c2cnn(-c3ccccc3)c2C)c1 | n | x | n | n | x | n | n | x
Cn1c2c(c(=O)n(C)c1=O)C(C(F)(F)F)(C(F)(F)F)N=C(c1ccc(Cl)cc1)N2 | 97 | x | 71 | x | 51 | 99 | 86 | n
COc1ccc(N/C=C/C(=O)c2ccccc2)cc1 | n | x | n | n | x | n | x | n
COc1ccccc1NC(CC(=O)c1ccccc1)C(=O)OCC(=O)c1ccc(F)cc1 (stereo unspecified) | n | n | n | n | n | n | n | x
CC(C)(C)C(=O)/C(=C\c1ccc([N+](=O)[O-])cc1)n1cncn1 | 44 | x | 76 | n | 93 | n | 57 | 50
CCCC(=O)Nc1ccc(-c2nc3cc(C)c(C)cc3o2)cc1 | n | x | n | x | n | n | n | n
CN(C)c1ccc(-c2noc(-c3ccccc3O)n2)cc1 | n | n | n | x | n | 71 | n | n
Cc1nn(-c2cccc(Cl)c2)c(Cl)c1/C=N/NC(=O)c1cccs1 | n | x | n | n | n | n | x | n
CCC(NC(=O)CSc1nnnn1C1CC1)c1ccc(Br)cc1 (stereo unspecified) | n | n | n | x | x | x | x | x
CCCCCCn1c2c(c(=N)c3c1CCC3)CCC2 | 104 | x | 65 | n | n | 67 | 69 | 34
Nc1nc(F)nc2c1ncn2[C@@H]1O[C@H](CO)[C@@H](O)[C@H]1O | 75 | n | 93 | x | x | 122 | 89 | 92
COc1ccc(-c2cn3cc(C)ccc3n2)cc1Br | n | x | n | n | n | n | n | x
COc1ccc(C2C(O)C(c3c[nH]c4ccccc34)=NN2C(=O)CCl)cc1 (stereo unspecified) | 97 | x | 100 | n | x | 108 | n | n
CCOC(=O)C1CCCN(S(=O)(=O)c2ccc(S(=O)(=O)N(CC)CC)cc2)C1 (stereo unspecified) | 43 | n | 60 | n | n | n | 62 | 52
CC(=O)c1cccc(Nc2nc(-c3ccccc3)cs2)c1 | n | n | n | n | n | n | n | x
COc1ccc2nc(NC(=O)c3ccoc3C)sc2c1 | n | x | n | n | n | n | n | n
CCNC(=O)C1(C)CCCN(Cc2cc(-c3ccccc3)n(C)n2)C1 (stereo unspecified) | x | n | x | x | x | x | x | x
Fc1cccc(/C=N/Nc2ccc3ccccc3n2)c1 | n | n | n | n | n | n | x | n
SMILES | 697 NFkB inh | TAG inh | Jurkat NFkB inh | Lipid droplet | APP transl inh | aSyn UTR inh | Jurkat NFkB conf | 697 NFkB conf
O=[N+]([O-])c1ccc(Cl)c(S(=O)(=O)NCCc2ccccn2)c1 | n | n | n | x | x | x | n | x
N#Cc1cc2c(nc1SCC(=O)Nc1nccs1)CCCCC2 | n | x | n | n | n | n | n | n
COC(=O)c1ccc2c(c1)C(=O)/C(=C/c1ccc(O)cc1)O2 | x | x | x | n | n | n | x | x
Cc1nn(-c2ccccc2)c(Cl)c1/C=N/Nc1nc2ccccc2[nH]1 | n | n | n | n | n | n | n | n
O=C(CCl)N1CCCC1c1ccc2c(c1)OCCO2 (stereo unspecified) | 52 | x | 85 | n | x | n | 78 | 67
CC(C)(C)c1ccc(-c2nc3cc(N)ccc3o2)cc1 | n | n | n | n | x | n | n | x
CN1CCN(c2ncnc3c2ncn3[C@H]2CN(Cc3ccccc3)C[C@@H](CO)O2)CC1 | x | n | x | x | x | x | x | x
Clc1ccc(/C=C/c2nc3ccccc3[nH]2)cc1 | n | x | n | x | x | u | n | n
CC(C)(C)C1C/C(=C/c2ccccn2)C(=O)/C(=C/c2ccccn2)C1 (stereo unspecified) | 105 | n | 100 | n | 95 | 103 | n | n
COc1ccc2cc(C3=CCCCC3)ncc2c1 | n | n | n | x | x | x | n | x
O=C(Nc1cccc(NC(=O)c2ccc3c(c2)OCO3)c1)c1ccccc1 | n | n | n | n | n | n | x | x
CCOCCCNC(=O)c1ccc2c(c1)N=C(CC)c1cc(Br)ccc1S2 | n | n | 78 | u | 94 | 88 | 55 | n
O=S(=O)(NCc1ccccn1)c1cc(Cl)ccc1Cl | n | n | n | n | x | n | x | x
CCCCCCCCCn1c2c(c(=N)c3c1CCC3)CCC2 | 94 | n | 91 | n | n | 86 | 74 | n
COc1ccc(Nc2cc3n(c(=O)n2)CCc2cc(OC)c(OC)cc2-3)cc1 | n | x | n | n | x | n | x | x
COc1ccc2[nH]c3c(N4CCN(Cc5ccc6c(c5)OCO6)CC4)ncnc3c2c1 | n | n | n | x | n | n | x | x
Oc1c(CNc2ccccc2)cc(COCc2ccccc2)c2cccnc12 | n | n | n | x | x | x | x | x
CCc1ccc2oc(-c3ccc(NC(C)=O)cc3)nc2c1 | n | n | n | n | x | n | n | n
O=C(/C=C/Nc1ccc(F)c(Cl)c1)c1ccccc1 | n | x | n | n | x | n | n | x
CC(C)OC(=O)c1sc2nc(-c3ccccc3)ccc2c1N | n | x | n | x | n | n | n | n
CCOC(=O)N1CCN(S(=O)(=O)c2ccc(C(=O)NNc3nc4c(C)cccc4s3)cc2)CC1 | n | n | n | n | n | n | x | x
CCOC(=O)c1c(-c2ccccc2)oc2ccc(OCC)cc12 | n | n | n | n | n | n | x | x
CCOC(=O)c1sc(NC(=O)c2sccc2C)cc1C | n | 51 | n | x | n | n | n | n
COc1ccc2nc(NC(=S)N(C)C)sc2c1 | n | x | n | n | n | n | n | n
CSc1ccccc1C(=O)C1CCCN(Cc2cnn(-c3ccccc3)c2)C1 (stereo unspecified) | n | x | n | n | n | n | x | x
COc1cc(NS(C)(=O)=O)ccc1Nc1c2ccccc2nc2ccccc12 | n | n | 72 | x | x | x | 82 | n
COC(=O)CCn1nnc(-c2ccc(C(C)C)cc2)n1 | 69 | n | 64 | n | 77 | 119 | 61 | 78
CC(C)NC(=O)c1cc(C2CCCCN2C(=O)OCCF)on1 (stereo unspecified) | x | n | x | x | x | x | x | x
Cn1c(C(=O)NCc2ccccc2)cc2oc3ccccc3c21 | n | n | n | n | n | n | x | n

Screening results: PubChem, several laboratories
